Assay outcomes deposited in PubChem by several laboratories.
Lipid droplet: inhibitors of hepatocyte lipid droplet formation, primary screen, imaging, high-throughput imaging, BODIPY stain | AML12 mouse hepatocytes, oleate lipid droplets | inhibition, % at 6.5 µM | 0.4% of 240,000 active | AID 1656, 2009;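 active = lipid droplet intensity inhibited by at least 50%, with more than 500 cells counted; inconclusive = wells with under 300 cells, treated as cytotoxic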
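Material – mouse AML12 hepatocyte cell line, fixed after treatment · Compound dosing – one dose, 6.5 µM compound · Times – compound with oleate, overnight · Measured by – Image-based BODIPY and DAPI two-channel analysis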
MPTP block: mitochondrial permeability transition pore inhibitors, primary screen, biochemical, isolated mouse mitochondria, absorbance; Ca2+ swelling absorbance, 30 min; 1.4% of 360,000 active; AID 602449, 2012; inhibition, % at 10 µM;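 active = inhibition of 50% or more, scaled per plate between neutral and stimulator controls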;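 also: 0% = DMSO wells given calcium and 100% = 1 mM EGTA wells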
DTT redox prof: compounds producing H2O2 with reducing agent – biochemical, NIH compound library profiling, artefact control for MLSCN library redox annotation, primary screen; DTT-dependent redox cycling H2O2, phenol red/HRP absorbance; 100% = 100 µM peroxide control, 0% = buffer; activation, % at 10 µM; 0.03% of 200,000 active;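 active = activation of at least 50% relative to the plate's high and low controls in the primary single-dose screen; inactive = activation below 50%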;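 also: compound incubated with DTT at 0.8 mM final as the reducing agent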
T cruzi inh: inhibitors of intracellular T. cruzi growth, primary screen, luminescence, NIH3T3 host cells. AID 1885, 2009. T. cruzi beta-gal in NIH3T3, 90 h. 1.4% of 300,000 active. inhibition, % (test concentration not listed);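 active = mean inhibition across valid replicates above about 55%, limit read from the data; inconclusive = mean below that limit but half or more replicates reach it; inactive = mean below it, under half of replicates reach it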;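 also: signal also drops with host cell toxicity which is not excluded here; 0% = plate median of DMSO wells and 100% = zero luminescence signal; higher percent means less beta-gal luminescence so fewer parasites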
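Read-out: Parasite load inhibition, % | Test system: Mouse NIH/3T3 fibroblasts infected with β-gal-expressing T. cruzi Tulahuen C4 | Amount: 5,000 cells/well | Medium: DMEM, 2% fetal bovine serum | Signal: GalScreen β-gal luminescence, detergent lysis, 60 min | Timing: 3 h attach, ≥90 h co-culture | Also added: Tulahuen C4 trypomastigotes, 5000/well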
Lmaj promast: Leishmania major promastigote growth inhibition, primary screen; Leishmania major promastigotes, resazurin fluorescence viability; inhibition, % at 10 µM; AID 1063, 2008; 9% of 200,000 active; in the data active = inhibition above about 50%;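 also: promastigotes grown with compound for 44 hours at 28 °C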
Active calls of the source: *; ? = inconclusive; . = no result given. Many of the other results were omitted from the sample, so hits are more common in it than they were.

SMILES	Lipid droplet	MPTP block	DTT redox prof	T cruzi inh	Lmaj promast
CN(C)S(=O)(=O)c1ccc(C(=O)N2CCN(S(=O)(=O)c3cccs3)CC2)cc1	17	0	0	14	75*
Cc1ccc(CNC(=O)CCC2CCCN(Cc3ccc4cccc(F)c4n3)C2)o1 (stereo unspecified)	-16	.	0	61*	-2
CCN(CC(=O)NC1CCS(=O)(=O)C1)c1ccc(S(=O)(=O)N(CC)CC)cc1[N+](=O)[O-] (stereo unspecified)	.	0	.	.	.
COc1ccc(C(=O)NCC(=O)OCC(=O)N2N=C(c3ccc(Cl)cc3)CC2c2ccco2)cc1OC (stereo unspecified)	2	-2	1	-5	13
C=C(C(=O)c1ccccc1)C(CC(=O)c1ccccc1)c1ccccc1 (stereo unspecified)	-54	2	0	24	82*
Cc1ccc(C(C(=O)Nc2ccc3c(c2)OCO3)N(C)C(=O)/C=C\c2ccc3c(c2)OCO3)cc1 (stereo unspecified)	12	2	2	4	87*
N#Cc1c(N)n(Cc2ccccc2)c(=O)c2cc([N+](=O)[O-])ccc12	-3	2	.	57*	.
Cc1ccc(NC(=O)c2cc(-c3ccccc3)nn2-c2ccccc2)c(Br)c1	2	2	2	18	69*
COc1ccc(S(=O)(=O)N[C@@H](Cc2ccc(Cl)cc2)C(=O)N2CC[C@@]3(O)CCCC[C@H]3C2)cc1	.	0	2	7	86*
CCCCN(CC(=O)NCc1ccc(F)cc1)C(=O)c1ccco1	0	-1	0	-2	-4
O=C(COC(=O)c1cc([N+](=O)[O-])ccc1N1CCOCC1)Nc1cccc(F)c1	-1	0	.	4	.
CCCCOC(=O)C[N+](C)(C)CCOC1CC2CCC1(C)C2(C)C (stereo unspecified)	27	1	0	50	69*
COc1ccc(C2=CSC3=NNC4(CCCCC4)NN23)cc1	31	-2	0	-2	67*
CCn1ccnc1CN(C)Cc1cn(-c2cc(C)ccc2C)nc1-c1ccccc1	-2	0	-1	10	93*
CCN(c1ccc(NS(=O)(=O)c2cc(Cl)ccc2Cl)cc1)C(C)C	-10	2	0	23	25
O=C(NCc1ccccc1)c1ncn[nH]1	-15	0	.	-10	.
O=C(O)c1ccc(NC(=S)NC(NC(=O)c2ccco2)C(Cl)(Cl)Cl)cc1 (stereo unspecified)	-18	1	0	-23	-3
Cc1onc(-c2ccccc2Cl)c1C(=O)Nc1ccc(CN2CCCC2)cc1	.	1	0	29	99*
c1ccc(Oc2c3ccccc3nc3ccccc23)cc1	-5	.	.	-13	.
C/C(=N\NC(=O)C1CC1c1ccccc1)c1cccc([N+](=O)[O-])c1 (stereo unspecified)	.	0	2	7	0
OC(CSc1c(Cl)cccc1Cl)CN1CCN(c2ccc(F)cc2)CC1 (stereo unspecified)	-21	2	2	37	63*
CCCNC(=O)c1nc(C)n(-c2cc(Cl)ccc2Cl)n1	-16	-1	0	-3	2
COc1ccc(CCNCc2cc(C)n(-c3ccc(OC)cc3)c2C)cc1	-32	2	.	65*	.
COC(=O)c1cc(NS(=O)(=O)c2ccc(NC(C)=O)cc2)ccc1Cl	-9	1	.	-14	.
COc1cccc(CC2(CO)CCCN(Cc3cnn(-c4ccccc4)c3)C2)c1 (stereo unspecified)	-14	1	0	?	90*
SMILES	Lipid droplet	MPTP block	DTT redox prof	T cruzi inh	Lmaj promast
Cc1nn(C(=O)CNS(=O)(=O)c2ccccc2)c(C)c1Sc1ccc(Cl)cc1	-5	4	0	1	51*
Cc1cc(C)c2nc(SCC(=O)NC(=O)c3cccn3C)cc(C)c2c1	17	-1	-1	-4	7
C(=N\c1nc2ccccc2n1CCN1CCCCC1)/c1ccc2c(c1)OCO2	.	19	-1	47	2
CCNc1ccccc(C(=O)/C=C/c2ccc3c(c2)OCO3)c1=O	-1	-1	1	-15	63*
CCC/C=C/c1ccc(CN2C(CC(C)C)C(=O)N(Cc3cn(CC4CCCCC4)nn3)CCS2(=O)=O)cc1 (stereo unspecified)	.	0	.	.	.
CCC(=O)Nc1ccc(NC(=O)c2cc3ccccc3o2)c(OC)c1	.	2	.	5	.
CCOC(=O)c1cn[nH]c1C(F)(F)F	1	3	.	-3	.
COc1ccc(/C=C/C(=O)c2nc3ccccc3n2CC(=O)c2ccc(OC)cc2)cc1	.	0	-3	3	75*
CC1CCCC2(C1)NC(=S)N(c1ccccc1)N2 (stereo unspecified)	.	0	2	-7	84*
Cc1ccc(C)c(NC(=O)C2CCCC2)c1	.	2	.	-10	.
Cc1cccc(C)c1NC(=O)C(c1ccc(C#N)cc1)n1c(=O)c(-c2ccco2)nc2ccccc21 (stereo unspecified)	.	1	.	.	.
CN(C)c1ccc2nc3ccc(=O)cc-3sc2c1	.	5	.	.	.
COc1ccc(/C=C(\CC(=O)O)c2nc3ccccc3s2)cc1O	13	0	1	-15	-5
O=C(c1ccco1)N1CCN(c2nc(C3CC3)nc3c2nnn3Cc2ccccc2Cl)CC1	10	0	0	14	9
Cc1ccc(CNC(=O)CSc2nc3ccccc3c(=O)n2CCCO)cc1	-10	0	-1	6	5
CCN1CCN(c2ncc3c(n2)CC(c2ccc(OC)c(OC)c2)CC3=O)CC1 (stereo unspecified)	.	2	0	6	99*
CC1(C(=O)N2CCC(CO)(Cc3cccc(C(F)(F)F)c3)CC2)CC1	3	0	.	-6	.
CNC(=S)N1N=C(c2ccc(C)cc2)CC1c1ccc(Br)cc1 (stereo unspecified)	-12	6	0	33	100*
NC(=O)CN1C(=O)NC2(CCCc3sccc32)C1=O (stereo unspecified)	-4	-2	.	-5	.
COc1ccc(CCCC(=O)NCc2ccccc2)cc1C	-17	0	0	0	-4
O=C(NCCN1CCN(C(=O)c2ccc([N+](=O)[O-])cc2)CC1)C(=O)Nc1ccc(F)cc1	16	-2	.	0	.
O=C(Nc1ccccc1N1CCOCC1)c1ccc(N2CCCC2=O)cc1	.	0	.	.	.
N#Cc1c2ccc(O)cc2n2ccccc12	10	2	0	65*	100*
CN(CCOc1ccccc1)S(=O)(=O)c1ccc2oc3ccccc3c2c1	.	-1	3	6	55*
